Compounds with a hit are over-represented: about 9.6% of the library has one in this group of screens.
HCT116 bCat-KO – primary screen for growth suppressors in beta-catenin knockout HCT116 cells (colon tumor, human); HCT116 beta-catenin knockout viability, CellTiter-Glo, 60 h; active compounds read low; viability, % at 10 µM; actives 1.5% (n = 140,000); AID 818, 2007;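 active = viability at or under a set limit, the compound median less 4 SD, cut at about 6% in these data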;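 note: 0% = Hyamine 1622 control at 20 µM and 100% = untreated cell control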
Lmaj promast – Leishmania major promastigote growth inhibition, primary screen. AID 1063, 2008. Leishmania major promastigotes, resazurin fluorescence viability. inhibition, % at 10 µM. actives 9% (n = 200,000); in the data active = inhibition above about 50%;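 note: promastigotes grown with compound for 44 hours at 28 °C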
PMI act satM6P – human PMI activators, high substrate, primary screen, biochemical, fluorescence intensity, near-saturating mannose 6-phosphate; Mannose-6-phosphate isomerase (Homo sapiens), P34949; coupled PMI enzyme assay, resazurin fluorescence, 20 min; active compounds read high; 1 = untreated enzyme, 0 = substrate-free blank; AID 1216, 2008; actives 0.34% (n = 190,000); activation factor at 20 µM;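 active = activation factor of 2 or more at 20 µM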
Target sequence (P34949 whole entry, looked up): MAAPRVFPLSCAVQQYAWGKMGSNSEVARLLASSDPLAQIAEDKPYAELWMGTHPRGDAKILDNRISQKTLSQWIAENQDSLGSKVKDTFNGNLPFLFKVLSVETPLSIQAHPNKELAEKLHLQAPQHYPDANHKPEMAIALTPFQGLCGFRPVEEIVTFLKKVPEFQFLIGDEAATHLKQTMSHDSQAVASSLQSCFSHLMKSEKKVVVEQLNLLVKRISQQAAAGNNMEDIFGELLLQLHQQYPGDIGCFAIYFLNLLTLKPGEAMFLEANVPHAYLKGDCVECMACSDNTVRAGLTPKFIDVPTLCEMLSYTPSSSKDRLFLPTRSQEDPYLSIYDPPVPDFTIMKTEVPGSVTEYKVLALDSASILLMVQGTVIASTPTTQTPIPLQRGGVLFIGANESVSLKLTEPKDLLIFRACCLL
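Test system: human PMI in coupled enzyme assay; Input: PMI at 15 ng/mL final; Medium: HEPES buffer, pH 7.4; Schedule: 20 min incubation at room temperature; Technique: resorufin fluorescence at Ex 544/Em 590 nm; Compound: 20 µM single dose; Probe or stimulus: Near-saturating mannose-6-phosphate, 1.0 mM.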
HCT116 PTEN-null – growth suppression of PTEN-null HCT116, primary screen, cell-based, CellTiter-Glo; actives 1.2% (n = 140,000); HCT116 PTEN-null viability, 60 h; active compounds read low; viability, % at 10 µM;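 active = viability at or below a set limit, 4 SD under the median of all tested compounds, cut at about 3.7% in these data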;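 note: PTEN knockout HCT116 line with beta catenin targeted HCT116 as companion control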
PMI activator – activators of human PMI, primary screen, biochemical, fluorescence intensity, near-Km mannose 6-phosphate. actives 0.005% (n = 190,000). purified human PMI, coupled resazurin fluorescence, 20 min; active compounds read high; 1 = vehicle control, 0 substrate-free wells. Mannose-6-phosphate isomerase (Homo sapiens), P34949. activation factor at 20 µM. AID 1214, 2008;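 active = activation factor of 2 or more at 20 µM, relative to plate controls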
Active calls of the source: *; / = no result shown.

SMILES	HCT116 bCat-KO	Lmaj promast	PMI act satM6P	HCT116 PTEN-null	PMI activator
COc1ccc(C)cc1NC(=O)C(=O)NNC(=O)c1ccco1	85	-8	0.8	92	0.8
O=C(Nc1cc(C(F)(F)F)ccc1-n1cncn1)c1ccc(-c2ccccc2)cc1	102	90*	1	94	0.9
Cc1ccc(NC(=O)c2ccccc2)s1	89	69*	1.2	98	1
COc1ccc(CCC(C)NCC2CCCCC2)cc1 (stereo not drawn)	82	87*	1	80	1
Cc1onc(-c2c(F)cccc2Cl)c1C(=O)Nc1sc2c(c1C(N)=O)CCC2	23	63*	0.9	15	0.8
COc1ccc2[nH]c(C)c(CCN(Cc3cccs3)C(=S)Nc3ccc(F)cc3)c2c1	62	40	0.7	63	0.6
O=C(Nc1ccc(Cl)c([N+](=O)[O-])c1)c1ccc(NCCCN2CCOCC2)c([N+](=O)[O-])c1	98	45	1	111	1
COc1ccc2sc(C)[n+](C)c2c1	/	0	0.9	/	0.2
CCC(C)(C)n1nnnc1CN(Cc1cc2cc(OC)ccc2[nH]c1=O)C1CCCC1	92	98*	0.8	77	0.9
Cc1cc(N2CCCC2=O)c(N)cc1N	85	5	1	70	0.9
COc1ccc(-c2nnc3n2N=C(C)CS3)cc1	80	-4	1	100	0.9
CCCCNS(=O)(=O)c1ccc2nc(-c3cccnc3)cc(C(=O)NC3CC3)c2c1	0.3*	0	0.9	0.4*	1
Fc1cccc2sc(Nc3nnc(-c4ccco4)o3)nc12	19	-3	1	19	0.8
CCC(OC(=O)c1nsc(Cl)c1Cl)C(=O)NC(C)(C)C (stereo not drawn)	/	-3	1.1	/	1.1
CCn1c(O)c(N=NC(=O)CNC(=O)c2ccco2)c2ccccc21	77	1	1.1	69	1
CC(=O)c1cccc2c(O)c(C3=Nc4ccccc4C3=O)[nH]c12	38	99*	0.6	35	0.8
CCCCOc1ccccc1NC(=O)Cn1c(-c2nonc2N)nc2ccccc21	1.8*	-7	1	1.6*	0.9
C/C(=N\NC(=O)c1cccc(Br)c1)c1cccc(NC(=O)c2ccc(C)o2)c1	88	56*	0.9	86	1.1
CC(C)(C)c1ccccc1NC(=O)c1c(O)c2cccc3c2n(c1=O)CC3	/	14	1.1	/	0.9
CN(Cc1ccccc1)c1nc2c(c(=O)[nH]c(=O)n2C)n1CCCc1ccccc1	59	54*	0.9	56	1
O=C(NCc1ccc(F)cc1)c1ccc(Br)o1	/	-2	0.8	/	1.1
Cc1cccc(NC(=S)N(C)Cc2cn(C)c3ccccc23)c1	76	69*	1	76	0.8
Cc1sc(NC(=O)c2ccccc2)c(C(=O)NCCN(C)C)c1C	79	3	0.9	88	1.1
COc1ccccc1NC(=S)NNC(=O)c1ccccc1Br	92	6	1	90	0.9
COc1ccc(CSc2ncnc3sccc23)cc1F	/	0	0.9	/	0.9
SMILES	HCT116 bCat-KO	Lmaj promast	PMI act satM6P	HCT116 PTEN-null	PMI activator
NS(=O)(=O)c1ccc(NC(=S)N2CCN(Cc3ccc4c(c3)OCO4)CC2)cc1	/	-3	0.9	/	1
COc1ccc(-c2cn(-c3ccc(Br)cc3)c3[n+]2CCS3)cc1	61	100*	1	62	0.9
CCOC(=O)C1(C)/C(=N/Nc2ccccc2OC)C(=O)C(=O)N1c1ccccc1 (stereo not drawn)	/	18	1.6	/	1.4
O=Cc1c(OCc2ccccc2)ccc2ccccc12	/	82*	1	/	1
C#CCOCCOCCOCCNc1nc(N2CCN(C(=O)[C@H](C)n3cc(CCCN=C(N)N)nn3)CC2)nc(N2CCN(C(=O)[C@H](C)n3cc(CCCN=C(N)N)nn3)CC2)n1	105	-8	1.1	97	1.3
CCOC(=O)C1(Cc2ccc(O)cc2)NC(c2ccco2)C2C(=O)N(c3ccccc3F)C(=O)C21 (stereo not drawn)	96	-4	0.8	97	0.9
CC[n+]1c(/C=C/N(C)c2ccccc2)oc2ccccc21	12	100*	0.6	13	0.8
O=C(c1ccccc1)c1nn(-c2ccc(Cl)cc2)cc1C(=O)c1cc2ccccc2oc1=O	31	40	1	22	0.9
O=C(/C=C/c1ccccc1)N/C(=C/c1ccccc1)C(=O)N1CCCCC1	94	7	1	91	1
O=C(Nc1ccc(Cl)c(Cl)c1)N1CCSCC1	93	74*	1	82	1
C=CCNC(=O)c1ccccc1NC(=O)c1ccccc1C	0.8*	5	1	1.0*	1
Cc1ccc(OCCCN(C)C)c(Br)c1	89	60*	0.9	91	0.9
O=C1C2C3C=CC(C3=C(c3ccccc3)c3ccccc3)C2C(=O)N1Cc1ccccc1 (stereo not drawn)	89	2	1.1	90	1
Cc1cccc(NC(=O)COC(=O)CCc2ccc(S(=O)(=O)N3CCOCC3)cc2)c1C	/	4	0.9	/	1
Cc1noc(C)c1S(=O)(=O)N1CCC(C(=O)N2CCN(C(=O)c3ccco3)CC2)CC1	94	-4	0.9	107	0.9
CCOc1ccc(NC(=NCc2ccc3c(c2)OCO3)SC2CC(=O)N(c3ccc(C(=O)O)cc3)C2=O)cc1 (stereo not drawn)	89	-3	1	85	0.9
O=C(N/N=C/C(Br)=C\c1ccccc1)c1n[nH]c2c1CCC2	3.9*	54*	1	2.2*	1
CCN1CCCC(OC(=O)c2cc(-c3ccc(C)cc3)nc3ccccc23)C1 (stereo not drawn)	/	84*	1.2	/	1.3
COc1ccc(NS(=O)(=O)c2cccc(C(=O)N/N=C(\C)c3ccncc3)c2)cc1	84	59*	1.1	88	1
Nc1ncnc2oc(-c3ccco3)c(-c3ccco3)c12	82	52*	1.6	84	1.2
CCOCCCNC(=S)Nc1ccc2nc(N3CCCC3)cc(C)c2c1	84	100*	0.5	81	0.8
COc1ccccc1OCCOCCOc1ccc(C)cc1[N+](=O)[O-]	89	55*	1.1	88	1.1
CCOc1ccc(CNC(=O)c2ccco2)cc1	/	-1	1	/	1.1
CC(=O)N1/C(=C/c2ccc(N(C)C)cc2)C(=O)c2ccccc21	/	100*	0.8	/	0.9
NS(=O)(=O)c1ccc(Nc2ncccc2[N+](=O)[O-])cc1	105	75*	0.9	118	0.9
O=S(=O)(c1ccc(Br)cc1)N1CCCN(Cc2cccc(F)c2)CC1	77	86*	0.9	83	0.9
COc1ccc(CCN2C(=O)c3cccc4c(C(=O)N5CCCCC5)ccc(c34)C2=O)cc1OC	77	5	1	70	1
Cc1ccc(C(NC(=O)N2CCCC2)C(Cl)Cl)cc1F (stereo not drawn)	/	4	2*	/	1.7
O=C(CCSc1ccc(Cl)cc1)c1cccs1	43	70*	0.9	71	0.9
Cc1noc(C)c1S(=O)(=O)N1CCC(C(=O)N2CCC(N3CCCCC3)CC2)CC1	98	-5	1	99	1
